# Screening data from PubChem.
# This is a sample that favours compounds with a hit; in the whole collection about 1.4% have one here.
# OPRM1-OPRD1 inv = inverse agonist of human OPRM1-OPRD1 heterodimerization; P35372+P41143; cell-based MOR-DOR heterodimer luminescence, inverse agonism; inhibition, % at 9.3 µM; 340,000 tested, 0.21% active; in the data active = inhibition above about 22%, passing the limit was not always enough;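 note: 0% = cells with DMSO and 100% = wells without cells with DMSO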
# HTR5A inv ctr = inverse agonist of human HTR5A in OPRM1-OPRD1 counter-screen; inhibition, % at 9.3 µM; 340,000 tested, 0.083% active; P47898; HTR5A cell line, luminescence, inverse agonism; AID 504634; in the data active = inhibition mostly above about 23%, no sharp cut-off; inactive = mostly below about 18%;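 note: 0% = cells with DMSO and 100% = no-cell wells with DMSO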
# Arrestin-AP2 inh = blocks beta-arrestin peptide binding to AP2 adaptin. FITC-arrestin peptide / GST-AP2 beads, flow cytometry; AP2 beta2 appendage carries R879A mutation. inhibition, % at 10 µM. 340,000 tested, 0.31% active. AID 504490;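 active = inhibition above a set limit, near 3 SD of compounds lacking own fluorescence, cut at about 54% in these data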;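 note: plate controls were DMSO wells for no effect and 5 µM unlabelled arrestin peptide for full effect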
#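 Measured by: flow cytometry, FL1 (488/535 nm); Material: AP2 appendage R879A on GSH beads; Evaluation: percent response; Timing: pre-incubation 12 min, peptide binding 1 h, room temperature; Also added: 50 nM FITC-arrestin peptide; Medium: PBS with 0.05% Tween 20 and 0.1% BSA.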
# HTR5A ag ctr = activates human HTR5A in OPRM1-OPRD1 agonist counter-screen; P47898; HTR5A agonist assay, luminescence, cell-based; activation, % at 9.3 µM; 340,000 tested, 0.61% active; in the data active = activation mostly above about 9.5%, no sharp cut-off; inactive = mostly below about 7.6%;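 note: 0% = cells with vehicle only and 100% = reference agonist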
# MOR-DOR ag = agonists of human mu-delta opioid receptor heterodimerization. P35372+P41143. cells, OPRM1-OPRD1 heterodimerization, luminescence. activation, % at 9.3 µM. 340,000 tested, 0.3% active; in the data active = activation above about 18%;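 note: 0% = vehicle-treated cells and 100% = reference agonist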
# DAGLB inhibitor = blocks human DAGLB lipase activity. Q8NCG7. HEK293T DAGLB membrane lysate, EnzChek fluorogenic substrate. inhibition, % at 5.17 µM. 340,000 tested, 0.059% active; in the data active = inhibition above about 34%;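 note: 0% = enzyme with vehicle and 100% = wells lacking enzyme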
# Target sequence (Q8NCG7 whole entry, looked up): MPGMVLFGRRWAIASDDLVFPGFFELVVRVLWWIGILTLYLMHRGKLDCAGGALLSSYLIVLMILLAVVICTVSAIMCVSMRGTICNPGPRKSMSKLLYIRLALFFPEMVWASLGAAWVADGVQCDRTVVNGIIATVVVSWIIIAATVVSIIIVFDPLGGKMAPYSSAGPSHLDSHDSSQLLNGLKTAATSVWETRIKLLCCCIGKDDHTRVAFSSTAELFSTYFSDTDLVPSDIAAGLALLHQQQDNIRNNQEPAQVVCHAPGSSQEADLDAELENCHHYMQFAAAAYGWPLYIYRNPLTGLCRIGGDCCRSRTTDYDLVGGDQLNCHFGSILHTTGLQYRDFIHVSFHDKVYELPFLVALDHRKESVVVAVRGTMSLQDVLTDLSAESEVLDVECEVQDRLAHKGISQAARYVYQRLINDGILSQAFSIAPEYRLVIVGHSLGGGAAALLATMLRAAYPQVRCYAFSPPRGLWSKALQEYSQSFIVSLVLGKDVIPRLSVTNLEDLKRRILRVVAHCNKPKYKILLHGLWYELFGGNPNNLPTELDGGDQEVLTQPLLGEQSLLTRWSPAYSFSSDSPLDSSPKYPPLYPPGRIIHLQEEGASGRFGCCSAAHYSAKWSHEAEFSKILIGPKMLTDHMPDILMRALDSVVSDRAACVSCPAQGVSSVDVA
# Active calls of the source: *; i = inactive; . = not tested or not shown.
SMILES,OPRM1-OPRD1 inv,HTR5A inv ctr,Arrestin-AP2 inh,HTR5A ag ctr,MOR-DOR ag,DAGLB inhibitor
COc1ccc(OC)c(NC(=O)c2nc(S(=O)(=O)Cc3ccccc3)ncc2Cl)c1,11.7,8.5,20.1,-2.1,-2.2,3.7
O=C1C(Cc2ccccc2)Nc2ncnc(N3CCN(c4ccccc4)CC3)c2N1Cc1ccc(Cl)cc1 (stereo unspecified),57.2*,52.8*,3.7,-18.0,-12.4,-10.7
O=C(CSC1CN(C(c2ccccc2)c2ccccc2)C1)N/N=C/c1ccc(Cl)cc1Cl,6.2,3.1,-4.5,12.2*,-1.2,-8.9
Cc1ccc(C(=O)Sc2cccccc2=O)cc1,39.8*,33.8*,30.8,-9.6,-8.8,3.3
C[C@@H]1CN([C@@H](C)CO)C(=O)CCCn2nncc2CO[C@@H]1CN(C)S(=O)(=O)c1ccc(Oc2ccccc2)nc1,.,.,.,.,.,-1.3
Cc1c([N+](=O)[O-])cc(C(=O)Nc2ccc3ncccc3c2)cc1[N+](=O)[O-],-39.5,-35.9,-0.3,9.5*,7.9,-0.7
O=C(Nc1ccc(N2CCCCC2)c(C(=O)O)c1)c1ccco1,-11.9,-22.3,1.1,10.1*,2.0,-2.1
CN(C1=C(N2CCCCC2)C(=O)c2ccccc2C1=O)c1ccccc1,-69.2,-2.1,12.2,-0.7,12.0,37.9*
COC(=O)c1ccc2c(c1C(=O)OC)CN(S(=O)(=O)C(C)(C)C)[C@@H]2CCO,-13.8,9.5,32.3,-2.8,3.0,-2.4
Cc1cccc(N(C)C(=O)COc2cc(=O)n(C)c3ccccc23)c1,4.1,-30.8,5.4,11.1*,-0.8,1.1
CCC1=[N+](C)CCn2c(C)ccc21,6.6,4.4,83.2*,-0.1,-1.1,-1.1
O=C(O)C1CC(=O)N(Cc2ccccc2)C1 (stereo unspecified),8.7,1.7,-2.0,-0.7,-1.5,1.4
CC(=O)NC1CC2CCCC(C1)N2Cc1ccc(C)cc1 (stereo unspecified),11.8,-3.3,-0.7,14.0*,-2.1,0.7
COc1cccc(NC(=O)CN(C)C(=O)/C=C/c2cn(-c3ccccc3)nc2-c2ccc(OC)c(OC)c2)c1,-3.6,6.9,-5.3,-2.8,0.9,-6.6
CCc1ccc(N(CC(=O)NCc2ccc(F)cc2)C(=O)c2csnn2)cc1,9.9,-23.2,9.6,9.4*,-1.9,0.9
COc1ccc(OCC(=O)N2CCCC(Nc3ccc(C)c(C)c3)C2)cc1 (stereo unspecified),.,.,.,.,.,-0.3
COc1ccc(Cn2ccnc2SCC(=O)Nc2ccc(F)cc2F)cc1,.,.,.,.,.,-4.4
COC(=O)c1c(-n2cnnn2)sc(C)c1C,11.7,-16.2,13.4,12.0*,-2.3,-1.6
COc1ncnc2c1ncn2CCCNCc1ccccn1,.,.,.,.,.,0.4
CCC(C)Sc1cc(-c2nc3ccc(C)cn3c2NCc2ccccc2)ccc1OC (stereo unspecified),-123.8,10.3,20.6,15.5*,21.4*,-7.8
COc1ccccc1C(=O)Nc1nnc(S(=O)(=O)N2CCCCCC2)s1,2.0,-23.0,10.7,7.9,-0.3,-6.4
C#CC(=O)N(c1ccc(OC)cc1OC)C(C(=O)NC1CCCC1)c1cccs1 (stereo unspecified),-274.2,-121.4,19.2,43.3*,52.1*,-2.4
CC(=O)c1ccc(NC(=O)CSc2ccsc2[N+](=O)[O-])cc1,10.3,-22.5,23.4,9.4*,-2.1,4.1
O=C(CC1CC2CCC1C2)N1CCN(S(=O)(=O)c2ccc(C(F)(F)F)cc2)CC1 (stereo unspecified),.,.,.,.,.,-6.6
COc1ccc(/C=C/C(=O)NC(=S)Nc2cc3oc4ccccc4c3cc2OC)cc1,12.3,-12.7,6.1,2.4,-2.0,-0.4
SMILES,OPRM1-OPRD1 inv,HTR5A inv ctr,Arrestin-AP2 inh,HTR5A ag ctr,MOR-DOR ag,DAGLB inhibitor
COC(=O)C1=C(C(=O)OC)C(C(=O)OC)C(C(=O)OC)C(C(=O)OC)(C(=O)OC)C(C(=O)OC)=C1C(=O)OC (stereo unspecified),-12.2,-15.8,13.3,4.0,2.4,2.7
Cc1ccc2cc(NC(=O)c3ccccc3)ccc2n1,-0.4,-33.7,6.1,9.4*,0.1,-9.8
CN(C)c1cccc(F)c1C(=O)NC(=O)Nc1ccc(Cl)cc1,6.8,-0.1,-10.2,0.0,-1.6,1.5
O=C(NN1C(=O)c2ccccc2NC1c1ccc([N+](=O)[O-])o1)c1ccc([N+](=O)[O-])cc1 (stereo unspecified),-17.1,32.5,-20.8,5.1,3.3,1.2
CCOc1cc(CNCc2cccnc2)cc(Br)c1OCC(N)=O,0.5,-37.1,-6.2,10.1*,-0.1,-3.9
OC12CC3C[C@H](C1)C(N1CCOCC1)[C@@H](C3)C2 (stereo partly specified),5.0,-34.6,0.7,10.2*,-1.0,0.9
COc1ccc(C#Cc2cnc3c(c2)C(=O)N([C@@H](C)CO)C[C@@H](C)[C@@H](CN(C)CC2CCOCC2)O3)cc1,.,.,.,.,.,-0.8
C/C=C/c1cnc2c(c1)C(=O)N([C@H](C)CO)C[C@H](C)[C@@H](CN(C)C(=O)CN1CCOCC1)O2,.,.,.,.,.,-1.8
C=CCn1c(=O)/c(=C/c2ccc(Cl)cc2)s/c1=C(\C#N)c1nnc2n1CCCCC2,16.9,-18.1,7.5,4.6,-3.4,0.4
Cc1ccc2[nH]cc(CCNC(=O)C3CCCO3)c2c1 (stereo unspecified),-1.2,-41.8,5.7,11.3*,0.3,-3.0
CC(C)CN1CCN(Cc2ccc(C#CC(C)(C)O)cc2)CC1CCO (stereo unspecified),0.9,-12.2,0.9,4.7,-0.2,1.9
COc1cc(/C=N\NC(=O)c2ccc(-c3ccccc3)cc2)ccc1OCC(N)=O,-106.7,-35.7,-4.3,10.7*,19.9*,4.9
CC(C)(C)OC(=O)N1CCC[C@H]1C(=O)Nc1ccc(C#N)cc1,3.3,-37.1,6.2,9.6*,-0.7,-2.5
CCC(C)Sc1ccc(-c2nc3ccc(C)cn3c2NCc2ccccc2)cc1OC (stereo unspecified),-46.0,-33.0,2.0,11.1*,8.2,-19.1
O=C(CCNC(=O)C1CCN(S(=O)(=O)c2ccc(F)cc2)CC1)Nc1nccs1,9.2,-14.7,5.0,10.2*,-1.8,-3.4
Cc1ccc(S(=O)(=O)N2C[C@@H](C)[C@]3(C2)[C@H](O)[C@H](OC(=O)NC2CCCC2)C[C@H]2C(=O)N(c4ccccc4)C(=O)[C@H]23)cc1,.,.,.,.,.,-1.2
COc1ccc(C2/C(=C(\O)c3ccc4c(c3)OCCO4)C(=O)C(=O)N2CCCn2ccnc2)cc1 (stereo unspecified),16.7,-1.8,-17.7,11.2*,-3.3,-3.0
O=C1Nc2ccc(Br)cc2C1=C1CCCCC1,-4.1,5.2,4.7,-1.4,0.8,-2.0
C=CCOc1cccc(/C=C2\C(=O)N(Cc3ccc(C)cc3)C(C)=C2C(=O)OC)c1,-1.3,0.9,7.2,3.5,0.3,-8.2
CC(=O)Nc1ccc(S(=O)(=O)N2CCC(C(=O)NCCC(=O)Nc3nccs3)CC2)cc1,15.2,-23.1,2.1,3.2,-2.8,-1.1
CC(=O)N/C(=C\c1ccccc1)C(=O)OCc1ccccc1,20.8,-11.3,-11.7,4.7,-4.1,-1.2
